Assay results from PMC4415995 (Advances in Therapy, 2015).
Like-named read-outs stand apart in the source and are kept apart here.

Assays:
healthy Japanese males = settings: healthy subjects on luseogliflozin; cited from earlier work
[1] = assay type: in vivo, human; settings: for AUC / AUC(0-inf) / Cmax / half-life / Tmax: human, plasma, oral; for Cmax: C max
Method in brief: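 Oral doses of 0.5–5 mg once daily for 7 days, given with 150 mL water before a standardized ~600 kcal breakfast. Venous blood was drawn pre-dose and 0.25–24 h after dosing on Days 1 and 7, and pre-breakfast on Days 9–11. Urine was pooled at 4 °C over intervals. Samples were stored at −70 °C. Parent and active O-deethyl metabolite were measured by solid-phase extraction and LC–MS/MS with deuterated internal standards. Parameters were non-compartmental; metabolite ratio was AUCτ(M2)/AUCτ(parent).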

Ae0–24 ([1]; 0.5 mg luseogliflozin OD, Day 1, urine): 3.76 ± 0.832 % of dose
Ae0–24 ([1]; 0.5 mg luseogliflozin OD, Day 7, urine): 4.56 ± 1.04 % of dose
Ae0–24 ([1]; 1 mg luseogliflozin OD, Day 1, urine): 4.06 ± 0.497 % of dose
Ae0–24 ([1]; 1 mg luseogliflozin OD, Day 7, urine): 4.30 ± 0.875 % of dose
Ae0–24 ([1]; 2.5 mg luseogliflozin OD, Day 1, urine): 4.51 ± 1.13 % of dose
Ae0–24 ([1]; 2.5 mg luseogliflozin OD, Day 7, urine): 4.79 ± 1.09 % of dose
Ae0–24 ([1]; 5 mg luseogliflozin OD, Day 1, urine): 4.11 ± 0.763 % of dose
Ae0–24 ([1]; 5 mg luseogliflozin OD, Day 7, urine): 4.56 ± 0.617 % of dose
accumulation after multiple doses ([1]; AUCinf Day 1 vs AUCτ Day 7 comparable): does not accumulate
dose proportionality for C max and AUCτ (power model) ([1]; Day 7, 0.5-5 mg): dose proportionality
AUC ([1]; 0.5 mg): 179 ± 32.6 ng·h/mL
AUC(0-inf) ([1]; 0.5 mg): 171 ± 38.4 ng·h/mL
Cmax ([1]; 0.5 mg, 0.5 mg luseogliflozin OD, Day 1, plasma): 21.9 ± 2.88 ng/mL
Cmax ([1]; 0.5 mg, 0.5 mg luseogliflozin OD, Day 7, plasma): 25.6 ± 4.25 ng/mL
half-life ([1]; 0.5 mg, t 1/2, 0.5 mg luseogliflozin OD, Day 1, plasma): 9.86 ± 1.57 h
half-life ([1]; 0.5 mg, t 1/2, 0.5 mg luseogliflozin OD, Day 7, plasma): 10.5 ± 1.03 h
Tmax ([1]; 0.5 mg, t max, 0.5 mg luseogliflozin OD, Day 1, plasma): 0.857 ± 0.556 h
Tmax ([1]; 0.5 mg, t max, 0.5 mg luseogliflozin OD, Day 7, plasma): 0.643 ± 0.244 h
AUC ([1]; 1 mg): 370 ± 55.5 ng·h/mL
AUC(0-inf) ([1]; 1 mg): 357 ± 53.9 ng·h/mL
Cmax ([1]; 1 mg, 1 mg luseogliflozin OD, Day 1, plasma): 43.7 ± 10.8 ng/mL
Cmax ([1]; 1 mg, 1 mg luseogliflozin OD, Day 7, plasma): 52.3 ± 10.9 ng/mL
half-life ([1]; 1 mg, t 1/2, 1 mg luseogliflozin OD, Day 1, plasma): 9.61 ± 1.34 h
half-life ([1]; 1 mg, t 1/2, 1 mg luseogliflozin OD, Day 7, plasma): 10 ± 1.37 h
Tmax ([1]; 1 mg, t max, 1 mg luseogliflozin OD, Day 1, plasma): 0.688 ± 0.259 h
Tmax ([1]; 1 mg, t max, 1 mg luseogliflozin OD, Day 7, plasma): 0.688 ± 0.259 h
AUC ([1]; 2.5 mg): 899 ± 148 ng·h/mL
AUC(0-inf) ([1]; 2.5 mg): 864 ± 132 ng·h/mL
Cmax ([1]; 2.5 mg, 2.5 mg luseogliflozin OD, Day 1, plasma): 119 ± 27 ng/mL
Cmax ([1]; 2.5 mg, 2.5 mg luseogliflozin OD, Day 7, plasma): 136 ± 42 ng/mL
half-life ([1]; 2.5 mg, t 1/2, 2.5 mg luseogliflozin OD, Day 1, plasma): 9.24 ± 0.928 h
half-life ([1]; 2.5 mg, t 1/2, 2.5 mg luseogliflozin OD, Day 7, plasma): 9.2 ± 0.71 h
Tmax ([1]; 2.5 mg, t max, 2.5 mg luseogliflozin OD, Day 1, plasma): 0.625 ± 0.354 h
Tmax ([1]; 2.5 mg, t max, 2.5 mg luseogliflozin OD, Day 7, plasma): 1 ± 0.886 h
AUC ([1]; 5 mg): 1880 ± 318 ng·h/mL
AUC(0-inf) ([1]; 5 mg): 1690 ± 271 ng·h/mL
Cmax ([1]; 5 mg, 5 mg luseogliflozin OD, Day 1, plasma): 243 ± 45.7 ng/mL
half-life ([1]; 5 mg, t 1/2, 5 mg luseogliflozin OD, Day 1, plasma): 8.96 ± 1.11 h
half-life ([1]; 5 mg, t 1/2, 5 mg luseogliflozin OD, Day 7, plasma): 9.54 ± 1.26 h
Tmax ([1]; 5 mg, t max, 5 mg luseogliflozin OD, Day 1, plasma): 0.625 ± 0.231 h
Tmax ([1]; 5 mg, t max, 5 mg luseogliflozin OD, Day 7, plasma): 0.688 ± 0.259 h
half-life ([1]; mean t 1/2, all four doses (0.5-5 mg)): ~10 h
Tmax ([1]; t max (mean), across 0.5-5 mg doses, Days 1 and 7, plasma): 0.625 to 1 h
Structure (SMILES): CCOc1ccc(Cc2cc([C@@H]3S[C@H](CO)[C@@H](O)[C@H](O)[C@H]3O)c(OC)cc2C)cc1 [Luseogliflozin, (1S)-1,5-anhydro-1-[5-(4-ethoxybenzyl)-2-methoxy-4-methylphenyl]-1-thio-D-glucitol]
mean UGE (healthy Japanese males): 58.0 g/day
